What all share (assay type): cell-based
What all share (conditions): Homo sapiens

In test [1] the test system is HEK293. In words: Induction of microtubule disruption in HEK293 cells assessed as total alpha tubulin levels after 4 hrs by ELISA relative to control. The essentials: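 Total α-tubulin was measured by ELISA in lysates of HEK-293 cells after 4 h incubation with the test compound. Levels are expressed relative to vehicle-treated control cells. Significance was assessed by one-way ANOVA with Dunnett's post-hoc analysis.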
In general terms: In an ELISA, binding on a coated surface is turned into a signal by an enzyme label.

Test [2] has as its system HEK293. Description: Induction of microtubule stabilization in HEK293 cells assessed as increase in acetylated alpha tubulin levels at 1 uM after 4 hrs by ELISA relative to control. The essentials: (§1)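 HEK-293 cells were exposed to the test compound at 1 or 10 μM for 4 h. Acetylated α-tubulin and total α-tubulin were then measured by ELISA in cell lysates. Levels are expressed relative to vehicle-treated control cells, as the average and SD of triplicate assays. Significance was tested by one-way ANOVA with Dunnett's post-hoc test. Changes in α-tubulin below 15% are treated as assay-to-assay variability.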

The test system of test [3] is HEK293. In words: Induction of microtubule stabilization in HEK293 cells assessed as increase in acetylated alpha tubulin levels at 10 uM after 4 hrs by ELISA relative to control. A digest of the protocol: as §1
The subject of test [4] is HEK293. Description: Induction of microtubule disruption in HEK293 cells assessed as total alpha tubulin levels at 1 uM after 4 hrs by ELISA relative to control. A digest of the protocol: as §1
For test [5], the system named is HEK293. In words: Induction of microtubule disruption in HEK293 cells assessed as total alpha tubulin levels at 10 uM after 4 hrs by ELISA relative to control. The essentials: as §1

Each structure is given as a SMILES string. The source made the active and inactive calls. The rule behind the calls is not given here.

`CN(C)CCCOc1cc(F)c(-c2c(Cl)nc3ncnn3c2NCC2(C)N=N2)c(F)c1`: the Activity entry in the test on HEK293 [1] was “Dose-dependent effect”. Also, the fold change (FC) with HEK293 [2] is 10.5; in the test with HEK293 [3], 0.29; with HEK293 [4], 0.36; in the test on HEK293 [5], 0.19.

For `C[C@H](Nc1c(-c2c(F)cc(F)cc2F)c(Cl)nc2ncnn12)C1(C)N=N1`, the values for the fold change (FC) in the test with HEK293 [3] and in the test with HEK293 [5] were 1.85 and 0.94, respectively.

Take `CO[C@@H]1C[C@H]2CC[C@@H](C1)N2c1c(-c2c(F)cc(F)cc2F)c(Cl)nc2ncnn12`: the fold change (FC) with HEK293 [2] amounted to 3.65; in the test on HEK293 [3], 7.43; in the test with HEK293 [4] it was 1.12; in the test with HEK293 [5], 1.38.

Consider `CC1(CNc2c(-c3c(F)cc(F)cc3F)c(Cl)nc3ncnn23)N=N1`, for which the fold change (FC) is 1.56 with HEK293 [2], 3.42 with HEK293 [3], 1.08 in the test on HEK293 [4] and 1.03 with HEK293 [5].

For `C[C@H](Nc1c(-c2c(F)cc(OCCCNC(=O)c3ccc(C4(C(F)(F)F)N=N4)cc3)cc2F)c(Cl)nc2ncnn12)C(F)(F)F`, the fold change (FC) in the test with HEK293 [2] is 1.3; in the test with HEK293 [3] it was 3.65; in the test on HEK293 [4], 1.31; in the test on HEK293 [5], 0.88.

With `C[C@@H](Nc1c(-c2c(F)cc(F)cc2F)c(Cl)nc2ncnn12)C1(C)N=N1`, the fold change (FC) was found to be 1.42 with HEK293 [2], 4.28 in the test with HEK293 [3], 0.92 with HEK293 [4] and 0.89 in the test with HEK293 [5].

On to `C[C@H](Nc1c(-c2c(F)cc(F)cc2F)c(N=[N+]=[N-])nc2ncnn12)C(F)(F)F`, for which the outcome in the test on HEK293 [2] and in the test on HEK293 [3] was inactive.

For `C[C@H](Nc1c(-c2c(F)cc(OCCCN(C)C)cc2F)c(Cl)nc2ncnn12)C(F)(F)F`, the fold change (FC) came to 5.83 in the test with HEK293 [2], 0.3 in the test with HEK293 [3], 0.29 in the test on HEK293 [4] and 0.14 in the test with HEK293 [5].

Regarding `CNCCCOc1cc(F)c(-c2c(Cl)nc3ncnn3c2N[C@@H](C)C(F)(F)F)c(F)c1`, the fold change (FC) with HEK293 [2] was 7.07; in the test on HEK293 [3] it was 0.1; with HEK293 [4], 0.51; with HEK293 [5], 0.14.

Regarding `C[C@@H](Nc1c(-c2c(F)cc(OCCCN(C)C)cc2F)c(Cl)nc2ncnn12)C1(C)N=N1`, the Activity result with HEK293 [1] is “Dose-dependent effect”. The fold change (FC) in the test on HEK293 [2] turned out to be 21.7; in the test on HEK293 [3], 0.93; with HEK293 [4] it was 0.73; in the test on HEK293 [5] it was 1.01.

Regarding `[N-]=[N+]=Nc1c(-c2c(F)cc(F)cc2F)c(Cl)nc2ncnn12`, the result in the test with HEK293 [2] and in the test on HEK293 [3] was inactive.

Regarding `C[C@H](Nc1c(-c2c(F)cc(OCCCN(C)C)cc2F)c(Cl)nc2ncnn12)C1(C)N=N1`, the fold change (FC) in the test on HEK293 [2] was found to be 6.7; in the test on HEK293 [3], 0.28; in the test with HEK293 [4] it was 0.69; in the test on HEK293 [5], 0.78.

The values are drawn from ChEMBL document CHEMBL4118180, “Design, synthesis and evaluation of photoactivatable derivatives of microtubule (MT)-active [1,2,4]triazolo[1,5-a]pyrimidines” (Bioorg Med Chem Lett, 2018).
